According to ChEMBL document CHEMBL1144399, “Peptoid-peptide hybrids as potent novel melanocortin receptor ligands” (J Med Chem, 2005):
Where a SMILES comes first, the peptide text is derived from it. [ ]: non-standard residue; d: D form. Gly(N(CH2)2(3-indolyl)) = O=C(O)CNCCc1c[nH]c2ccccc12; Gly(N-(CH2)3-guanidino) = N=C(N)NCCCNCC(=O)O; Nle = CCCC[C@H](N)C(=O)O; Nphe = O=C(O)CNCc1ccccc1; NBuGly = CCCCNCC(=O)O; Nlys = NCCCCNCC(=O)O

Tests used:
Type in all cases: cell-based, HEK293
[1] = molecular target: T1, Melanocortin receptor 5 (Mus musculus, UniProt P41149); assay: Displacement of [125I]NDP-MSH from mouse melanocortin receptor-5 expressed in 293 HEK cells
Procedure, shortened: (§1)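 Radioligand competition with [125I]-NDP-MSH on HEK293 cells expressing human MC3, human MC4 or mouse MC5 receptor. Ligands up to 30 µM. IC50 reported as -log(IC50) (M) with 95% confidence ranges. Ligands without activation activity were tested only at a single 30 µM concentration.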

[2] = molecular target: T2, Melanocortin receptor 4 (Homo sapiens, UniProt P32245); assay: Effective concentration against human melanocortin receptor-4 expressed in 293 HEK cells
Procedure, shortened: (§2)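 LacZ reporter-gene activation assay in HEK293 cells expressing human MC3, human MC4 or mouse MC5 receptor. Dose-response curves run up to 30 µM. EC50 reported as -log(EC50) (M) with 95% confidence ranges. Incomplete or absent curves at 30 µM were not assigned values.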

[3] = molecular target: T2, Melanocortin receptor 4; assay: Displacement of [125I]NDP-MSH from human melanocortin receptor-4 expressed in 293 HEK cells; procedure, shortened: as §1
[4] = molecular target: T3, Melanocortin receptor 3 (Homo sapiens, UniProt P41968); assay: Effective concentration against human melanocortin receptor-3 expressed in 293 HEK cells; procedure, shortened: as §2
[5] = molecular target: T1, Melanocortin receptor 5; assay: Effective concentration against mouse melanocortin receptor-5 expressed in 293 HEK cells; procedure, shortened: as §2
[6] = molecular target: T3, Melanocortin receptor 3; assay: Displacement of [125I]NDP-MSH from human melanocortin receptor-3 expressed in 293 HEK cells; procedure, shortened: as §1

T3 sequence (P41968 whole entry): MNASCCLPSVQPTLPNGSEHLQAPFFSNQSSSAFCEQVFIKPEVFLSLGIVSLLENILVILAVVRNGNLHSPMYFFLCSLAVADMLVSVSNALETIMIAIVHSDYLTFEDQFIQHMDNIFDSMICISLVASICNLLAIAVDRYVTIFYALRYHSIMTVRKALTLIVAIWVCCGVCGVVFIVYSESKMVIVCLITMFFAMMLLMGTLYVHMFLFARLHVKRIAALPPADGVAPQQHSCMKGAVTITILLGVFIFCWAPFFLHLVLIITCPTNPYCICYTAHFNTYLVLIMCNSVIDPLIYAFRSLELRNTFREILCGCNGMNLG
T2 sequence (P32245 whole entry): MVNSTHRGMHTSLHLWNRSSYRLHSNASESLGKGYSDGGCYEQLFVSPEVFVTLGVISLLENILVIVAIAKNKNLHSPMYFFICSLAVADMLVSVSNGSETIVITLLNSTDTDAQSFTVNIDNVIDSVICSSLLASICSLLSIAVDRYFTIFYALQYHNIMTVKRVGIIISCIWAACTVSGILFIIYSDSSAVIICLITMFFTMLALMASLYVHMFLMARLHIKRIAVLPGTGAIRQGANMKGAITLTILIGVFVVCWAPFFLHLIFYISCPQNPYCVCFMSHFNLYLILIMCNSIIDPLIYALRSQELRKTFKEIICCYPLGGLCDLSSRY
T1 sequence (P41149 whole entry): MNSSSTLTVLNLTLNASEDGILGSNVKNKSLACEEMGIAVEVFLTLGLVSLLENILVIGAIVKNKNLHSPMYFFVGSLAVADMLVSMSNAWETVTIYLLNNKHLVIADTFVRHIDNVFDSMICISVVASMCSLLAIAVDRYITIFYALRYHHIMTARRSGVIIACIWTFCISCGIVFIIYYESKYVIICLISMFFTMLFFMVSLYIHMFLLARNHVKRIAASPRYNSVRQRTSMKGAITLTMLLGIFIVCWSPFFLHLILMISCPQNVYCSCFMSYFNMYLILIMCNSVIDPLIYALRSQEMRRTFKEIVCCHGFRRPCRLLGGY

Compound	IC50 [1] [nM]	EC50 [2] [nM]	IC50 [3] [nM]	EC50 [4] [nM]	EC50 [5] [nM]	IC50 [6] [nM]
CCCCN(CC(=O)NCC(=O)N(CCCCN)CC(=O)N[C@H](Cc1ccccc1)C(=O)N[C@@H](CCCN=C(N)N)C(=O)N(CCc1c[nH]c2ccccc12)CC(=O)NCC(N)=O)C(C)=O	6310	6310	2000	–	–	–
CCCCN(CC(=O)NCC(=O)N[C@@H](CCCCN)C(=O)N[C@H](Cc1ccccc1)C(=O)N[C@@H](CCCNC(=N)N)C(=O)N(CCc1c[nH]c2ccccc12)CC(=O)NCC(N)=O)C(C)=O	–	316	–	3160	–	–
CCCC[C@H](NC(C)=O)C(=O)NCC(=O)N[C@@H](CCCCN)C(=O)N[C@H](Cc1ccccc1)C(=O)N[C@@H](CCCNC(=N)N)C(=O)N[C@@H](Cc1c[nH]c2ccccc12)C(=O)NCC(N)=O	–	0.501	2.51	7.94	31.6	200
CCCC[C@H](NC(C)=O)C(=O)NCC(=O)N[C@@H](CCCCN)C(=O)N[C@H](Cc1ccccc1)C(=O)N(CCCNC(=N)N)CC(=O)N[C@@H](Cc1c[nH]c2ccccc12)C(=O)NCC(N)=O	3160	631	398	3980	251	5010
CCCCN(CC(=O)NCC(=O)N(CCCCN)CC(=O)N[C@H](Cc1ccccc1)C(=O)N(CCCN=C(N)N)CC(=O)N(CC(=O)NCC(N)=O)Cc1c[nH]c2ccccc12)C(C)=O	3980	5010	3980	–	–	–
CCCC[C@H](NC(C)=O)C(=O)NCC(=O)N[C@@H](CCCCN)C(=O)N[C@H](Cc1ccccc1)C(=O)N[C@@H](CCCN=C(N)N)C(=O)N(CCc1c[nH]c2ccccc12)CC(=O)NCC(N)=O	10000	316	316	2000	2000	7940
CCCCN(CC(=O)NCC(=O)N[C@@H](CCCCN)C(=O)N[C@H](Cc1ccccc1)C(=O)N[C@@H](CCCN=C(N)N)C(=O)N[C@@H](Cc1c[nH]c2ccccc12)C(=O)NCC(N)=O)C(C)=O	–	2.51	20	25.1	794	126
CCCCN(CC(=O)NCC(=O)N[C@@H](CCCCN)C(=O)N(CC(=O)N[C@@H](CCCN=C(N)N)C(=O)N[C@@H](Cc1c[nH]c2ccccc12)C(=O)NCC(N)=O)Cc1ccccc1)C(C)=O (Ac-[NBuGly]GK[Nphe]RWG-NH2)	5010	2000	5010	–	–	–
CCCCN(CC(=O)NCC(=O)N(CCCCN)CC(=O)N[C@@H](Cc1ccccc1)C(=O)N(CCCN=C(N)N)CC(=O)N[C@@H](Cc1c[nH]c2ccccc12)C(=O)NCC(N)=O)C(C)=O (Ac-[NBuGly]G[Nlys]F[Gly(N-(CH2)3-guanidino)]WG-NH2)	–	3160	5010	–	6310	–
CCCC[C@H](NC(C)=O)C(=O)NCC(=O)N[C@@H](CCCCN)C(=O)N(CC(=O)N[C@@H](CCCN=C(N)N)C(=O)N[C@@H](Cc1c[nH]c2ccccc12)C(=O)NCC(N)=O)Cc1ccccc1 (Ac-[Nle]GK[Nphe]RWG-NH2)	–	1260	–	–	–	–
CCCC[C@H](NC(C)=O)C(=O)NCC(=O)N[C@@H](CCCCN)C(=O)N(CC(=O)N(CCCN=C(N)N)CC(=O)N(CCc1c[nH]c2ccccc12)CC(=O)NCC(N)=O)Cc1ccccc1 (Ac-[Nle]GK[Nphe][Gly(N-(CH2)3-guanidino)][Gly(N(CH2)2(3-indolyl))]G-NH2)	–	–	–	–	7940	–
CCCC[C@H](NC(C)=O)C(=O)NCC(=O)N(CCCCN)CC(=O)N[C@@H](Cc1ccccc1)C(=O)N(CCCN=C(N)N)CC(=O)N[C@@H](Cc1c[nH]c2ccccc12)C(=O)NCC(N)=O (Ac-[Nle]G[Nlys]F[Gly(N-(CH2)3-guanidino)]WG-NH2)	–	2000	–	–	501	–
CCCC[C@H](NC(C)=O)C(=O)NCC(=O)N(CCCCN)CC(=O)N(CC(=O)N[C@@H](CCCN=C(N)N)C(=O)N[C@@H](Cc1c[nH]c2ccccc12)C(=O)NCC(N)=O)Cc1ccccc1 (Ac-[Nle]G[Nlys][Nphe]RWG-NH2)	–	2000	–	–	–	–
CCCC[C@H](NC(C)=O)C(=O)NCC(=O)N(CCCCN)CC(=O)NC(Cc1ccccc1)C(=O)N(CCCNC(=N)N)CC(=O)N(CC(=O)NCC(N)=O)Cc1c[nH]c2ccccc12 (single isomer, unassigned)	3160	2000	3160	6310	3160	–
CCCC[C@H](NC(C)=O)C(=O)NCC(=O)N(CCCCN)CC(=O)NC(Cc1ccccc1)C(=O)N(CCCNC(=N)N)CC(=O)N(CCc1c[nH]c2ccccc12)CC(=O)NCC(N)=O (single isomer, unassigned)	1580	398	501	3980	1000	3980
